Data set [1] is described as follows: Photophysical property of the compound assessed as fluorescence quantum yield. Type of data set: physicochemical.
Data set [2] concerns AD293. The data set is described as follows: Effect on morphological changes in human AD293 cells at 10 uM. The class given is functional, cell-based. In a few lines: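 AD293 cells treated with 10 μM compound, followed by LED irradiation or kept unirradiated, then morphology examined by microscopy.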
In data set [3] the test system is AD293. The data set is described as follows: Cytotoxicity against human AD293 cells assessed as cell viability at 0.1 to 10 uM incubated for 24 hrs by MTT assay. Type of data set: toxicity, cell-based. The settings on record: ad293, 24 h, dose 0.1-10 µM. In a few lines:
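AD293 cells seeded at 4 × 10^4 cells/well in DMEM with 10% FBS. Next day, compound (100 nM, 1 μM, 10 μM) or vehicle added in serum-free DMEM for 24 h, no irradiation. MTT (5 mg/mL reagent) added for 3 h at 37 °C, formazan dissolved in DMSO, absorbance read at 590 nm. Triplicate wells, four independent experiments.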

In data set [4] the target is T1, Toll-like receptor 7 (Homo sapiens) (UniProt Q9NYK1).
T1 sequence (whole entry): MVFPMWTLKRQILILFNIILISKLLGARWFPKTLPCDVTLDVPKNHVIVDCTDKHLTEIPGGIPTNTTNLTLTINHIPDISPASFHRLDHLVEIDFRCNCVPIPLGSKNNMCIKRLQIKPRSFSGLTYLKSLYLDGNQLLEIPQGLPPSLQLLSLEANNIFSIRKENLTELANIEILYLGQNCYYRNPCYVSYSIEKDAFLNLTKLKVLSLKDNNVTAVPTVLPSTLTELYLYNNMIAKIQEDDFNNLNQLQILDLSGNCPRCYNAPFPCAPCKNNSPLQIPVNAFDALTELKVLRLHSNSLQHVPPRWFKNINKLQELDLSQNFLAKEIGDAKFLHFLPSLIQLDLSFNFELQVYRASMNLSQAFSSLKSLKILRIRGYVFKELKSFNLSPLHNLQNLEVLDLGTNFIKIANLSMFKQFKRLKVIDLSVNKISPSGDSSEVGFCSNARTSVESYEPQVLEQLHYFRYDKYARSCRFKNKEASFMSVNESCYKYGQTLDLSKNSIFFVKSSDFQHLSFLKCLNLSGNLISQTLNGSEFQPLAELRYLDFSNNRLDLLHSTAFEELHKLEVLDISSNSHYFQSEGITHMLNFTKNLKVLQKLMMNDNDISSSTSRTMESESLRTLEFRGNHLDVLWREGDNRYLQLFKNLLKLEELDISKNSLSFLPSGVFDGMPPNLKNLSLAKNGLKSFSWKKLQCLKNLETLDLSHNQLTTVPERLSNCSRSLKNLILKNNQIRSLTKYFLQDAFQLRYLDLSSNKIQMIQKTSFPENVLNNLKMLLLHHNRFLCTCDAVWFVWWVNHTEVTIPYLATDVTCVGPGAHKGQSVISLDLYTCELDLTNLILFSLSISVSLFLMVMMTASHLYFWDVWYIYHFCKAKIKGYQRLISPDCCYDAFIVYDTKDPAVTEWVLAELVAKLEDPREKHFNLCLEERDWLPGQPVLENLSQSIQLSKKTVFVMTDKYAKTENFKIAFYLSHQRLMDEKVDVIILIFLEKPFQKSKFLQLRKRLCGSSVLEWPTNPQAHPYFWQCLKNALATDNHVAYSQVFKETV
The data set is described as follows: Activation of TLR7 in human AD293 cells assessed as IkappaB-alpha degradation at 10 uM preincubated with NAC followed by compound addition and measured after 30 mins under 650nm red light irradiation by Western blot analysis. As to conditions: filed as activator. The class given is cell-based. Summed up: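 Stable TLR7-expressing AD293 line made by TLR7 plasmid transfection and hygromycin B selection (250 μg/mL, 10 days). Cells pretreated with N-acetyl-cysteine, then given 10 μM compound, with or without 30 min 650 nm red-light irradiation. Lysates run on 10% SDS-PAGE and blotted to PVDF. Total IκB probed (1:1000) with GAPDH loading control, ECL detection. Means of three experiments.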

Data set [5] is described as follows: Upregulation of iNOS mRNA expression in mouse RAW264.7 cells assessed as fold change at 100 nM preincubated with NAC followed by compound addition and measured after 30 mins under 650nm LED light irradiation by real-time PCR analysis. The class given is functional. The settings on record: 0.5 h. Summed up:
(§1)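 RAW264.7 cells seeded at 0.3 million per 35 mm dish. Next day, pretreated with 10 mM N-acetyl-cysteine for 30 min, then given 100 nM compound and 650 nm LED light for 30 min. Total RNA taken 24 h later and reverse transcribed with random primers. SYBR real-time PCR run for 40 cycles (95/60/72 °C). Quantities calculated by the Ct method. Results given as fold change, means ± SD.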

Data set [6] is described as follows: Upregulation of TNF-alpha mRNA expression in mouse RAW264.7 cells assessed as fold change at 100 nM preincubated with NAC followed by compound addition and measured after 30 mins under 650nm LED light irradiation by real-time PCR analysis. The class given is functional. The settings on record: 0.5 h. Summed up:
as §1

Data set [7] in a line: Induction of superoxide anion radical assessed as DMPO-O2 radical adduct formation under light irradiation measured after 10 mins by ESR spectra analysis. The class given is functional. Summed up:
(§2)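 ESR spectra recorded with DMPO as spin trap to detect superoxide and/or hydroxyl radical adducts, before and after 10 min irradiation of compound.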

Data set [8] can be described thus: Induction of hydroxyl radical assessed as DMPO-OH radical adduct formation under dark condition measured after 10 mins by ESR spectra analysis. Type of data set: functional. Summed up: as §2
Data set [9] in a line: Phototoxicity in human A549 cells assessed as cell viability at 10 uM under 530 ot 650nm 30 mW LED light irradiation and measured after 72 hrs by CCK-8 method relative to control. The class given is functional. As to conditions: A549, light or radiation study, read-out: Activity. Summed up: (§3)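 A549, HaCaT and HeLa cells seeded at 2 × 10^3 cells/well in phenol red-free DMEM with 10% FBS. After 24 h, medium replaced with 1% DMSO containing 10 μM compound. After 90 min, one plate kept dark and one exposed to 530 or 650 nm LED (30 mW) for 15 min. Plates incubated 72 h, then CCK-8 read at 450 nm. Viability taken relative to dark control. Triplicates (HaCaT six).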

The nature of data set [10]: Dark toxicity in human HaCaT cells assessed as cell viability at 10 uM under dark condition and measured after 72 hrs by CCK-8 method relative to control. As to conditions: read-out: Activity. Type of data set: cell-based. Summed up: as §3
Data set [11] is described as follows: Thermal stability of compound in DMSO-d6 at 37.5 degree C measured before 24 hrs by 1H NMR spectroscopy analysis. The class given is physicochemical. In a few lines: (§4)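 Compound in DMSO-d6 followed by 1H NMR. Degradation taken from the intensity of three signals (one resiquimod, one BODIPY, and the linkage NH), each relative to the DMSO-d6 internal standard, and the three averaged.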

Data set [12] can be described thus: Thermal stability of compound in DMSO-d6 at 37.5 degree C measured after 2 days by 1H NMR spectroscopy analysis relative to control. The settings on record: 48 h; time 2 day. The class given is physicochemical. Summed up: as §4
Data set [13] in a line: Thermal stability of compound in DMSO-d6 at 37.5 degree C measured after 3 days by 1H NMR spectroscopy analysis relative to control. Type of data set: physicochemical. The settings on record: 72 h; time 3 day. Summed up: as §4
Data set [14] in a line: Photorelease activity of the compound in DMSO-d6 measured within 90 mins under 660nm 400mW LED light by 1H NMR spectroscopy analysis relative to control. The settings on record: 1.5 h. Type of data set: ADME.
The nature of data set [15]: Photorelease activity of the compound in aqueous solution at 30 uM under dark condition by 1H NMR spectroscopy analysis. The settings on record: buffer. Type of data set: ADME.

Active and inactive are the calls of the source. The rule behind the calls is not given here.

On to `CCOCc1nc2c(NC(=O)OCC3=C4C(C)=CC(/C=C/c5ccc(OCCOCCOCCOC)cc5)=[N+]4[B-](C)(C)n4c(/C=C/c5ccc(OCCOCCOCCOC)cc5)cc(C)c43)nc3ccccc3c2n1CC(C)(C)O`, for which the Activity is 0.411 in [1]; “Non-toxic” in the data set on AD293 [3]; “Not_active” in [11]; 11% in data set [12]; 15% in data set [13]; ~ 90% in [14]. The Activity result in [15] is listed as “Not_active”. Further, the outcome (in the data set on AD293 [2]; in data set [7]; in data set [8]) was inactive. In addition, the result in data set [4] was Active. Further, the “fold change (FC)” value was around 4 in [5] and around 2 in [6]. In addition, the viability at 10 µM in [9] was 55%. In addition, the viability at 72 h, 10 µM in [10] turned out to be 2%.
